Screening data from PubChem.
XiGFP reactiv: activators of X-chromosome reactivation in mouse fibroblasts | activation, % at 7.58 µM | AID 743238 | XiGFP mouse fibroblasts, % GFP-positive cells imaging, 3 d; cells co-treated with 5-aza-dC sensitizer; scaled so ellipticine positive control = 100% | 360,000 compounds, 0.055% hits;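 active = mean normalized replicate activation at least 10% and every replicate at or above 10%; inconclusive = only one of the two criteria met; inactive = mean below 10% and not all replicates reach 10%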;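 note: 0% = median of on-plate neutral control wells and 100% = ellipticine 6 µM median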
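System: SV40-immortalized XiGFP fibroblast cells, line 68-5-11 / Incubation: 3-day compound exposure, then 15 min fixation at room temperature / Compound: single concentration per compound, delivered by pin transfer / Buffer or medium: DMEM plus 5-aza-dC sensitizer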
MITF act: activators of MITF-driven TRPM1 promoter activity in SK-MEL-5 cells | SK-MEL-5 TRPM1-promoter luciferase, 24 h; % of positive control, neutral wells = 0 | activation, % at 12.5 µM | 300,000 compounds, 0.75% hits | AID 588334;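 active = mean activation of at least 80% with every replicate also reaching 80%; inconclusive = mean reaches 80% but some replicate falls short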;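 note: 0% = neutral control wells and 100% = parthenolide positive control wells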
Wnt act: activates Wnt/beta-catenin signaling in a reporter cell assay; activator, plate reader; activation, % at 9.35 µM; 300,000 compounds, 1.2% hits; in the data active = activation above about 30%, passing the limit was not always enough; inconclusive = no clear call, values can overlap the other calls;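 note: 0% = neutral control wells and 100% = positive control wells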
Vif inh: HIV Vif inhibition; 340,000 compounds, 0.35% hits; HEK293T cells, Vif self-association by quenched fluorescence, imaging, 24 h; inhibition, % at 7.49 µM; in the data active = inhibition above about 50%, passing the limit was not always enough; inconclusive = no clear call, values can overlap the other calls; inactive = below about 31%
esBAF inh: SWI/SNF esBAF complex inhibition; 350,000 compounds, 2% hits; AID 602393; reporter increase, % at 12.5 µM; mouse ES cells, Bmi1-luciferase knock-in reporter, 24 h; 100% = twice the neutral-well signal; in the data active = activation above about 40%; inconclusive = no clear call, values can overlap the other calls;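 note: 0% = median of the plate's neutral control wells and 100% = double that signal; a rise in the Bmi1 reporter signal indicates esBAF inhibition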
An asterisk follows results filed as active; ? = inconclusive; / = not tested or not shown. Rows were chosen to be rich in hits. Some 2.6% of all compounds tested hit in one or more screens of this group.

SMILES	XiGFP reactiv	MITF act	Wnt act	Vif inh	esBAF inh
COc1ccc(-c2nnc(NC(=O)c3c(OC)cccc3OC)s2)cc1	0.1	/	0.1	-0.8	0.3
O=Cc1cn(-c2ccccc2)nc1-c1ccc2c(c1)OCCO2	/	72.1	/	-6.9	49.6*
CC1CCC(NC(=O)c2cc3c(s2)CCCC3)CC1 (stereo not drawn)	0.0	100.3*	?	-3.8	?
CO[C@H]1CN(C)C(=O)c2ccc(NC(=O)Nc3c(C)noc3C)cc2OC[C@@H](C)N(CC2CC2)C[C@H]1C	0.0	/	/	/	-10.2
C[C@H](O)C#Cc1ccc2c(c1)O[C@@H](CN(C)Cc1ccccc1)[C@@H](C)CN([C@H](C)CO)S2(=O)=O	-1.1	/	/	/	-1.8
Cc1cc(C)n(CC(O)COc2ccc(Cl)cc2)n1 (stereo not drawn)	0.0	/	1.3	-1.5	3.7
C/C(=N\NC(=O)c1c[nH]c2ccccc12)c1ccco1	/	18.8	-0.6	-12.9	51.2*
C=CCn1c(SCC(=O)NCC)nnc1-c1cc2c(s1)CCC(CC)C2 (stereo not drawn)	-0.1	38.3	-2.9	-11.8	45.9*
COC(=O)c1sc2nc3c(cc2c1N)CCCC3	0.1	-6.6	57.7*	4.3	/
N/C(=N\OC(=O)C1CCCCC1)c1ccc(Br)cc1	0.1	/	24.9	-2.9	65.8*
CCC(=O)NNC(=O)CCC(=O)Nc1ccc(C)cc1C	0.0	18.9	-7.1	-3.4	8.0
Cn1cc(CCNC(=O)c2ccc3nc(Cc4ccccc4F)oc3c2)cn1	0.2	125.1*	32.8*	-8.4	75.3*
COc1cccc(NC(=O)c2ccco2)c1	/	35.1	/	12.7	60.2*
Cn1ncc2cc(NC(=S)NC(=O)c3ccccc3)ccc21	/	58.1	/	-1.4	47.5*
O=C(NCCc1ccccc1)c1ccc(Br)o1	0.0	?	25.1	-7.6	48.6*
CC(=O)/C(=C(/O)c1ccccc1)c1nc2ccccc2[nH]1	0.1	85.0*	6.0	-4.7	37.3
O=c1[nH]c(=O)c2ccccc2o1	1.5	/	-0.3	/	/
N/C(=N\NS(=O)(=O)c1ccccc1)c1ccccn1	0.1	2.1	0.5	0.0	-3.4
CN(C)c1ccc(C(=O)OCC(=O)N2CCCCCC2)cc1	0.0	63.5	-1.6	6.4	46.6*
O=C(c1cccs1)N(CCN1CCCCC1)CC1CCCN(C2CCCC2)C1 (stereo not drawn)	0.0	39.2	5.9	5.0	24.2
COc1cccc(-c2nc(-c3ccccn3)no2)c1OC	/	84.3*	59.8*	18.6	42.5*
Cc1cc(C(=O)NC(=S)Nc2cccc(NC(=O)C(C)C)c2)ccc1[N+](=O)[O-]	0.4	22.8	10.5	-6.8	49.4*
O=C(N=C1SCC(=O)N1c1ccccc1)c1ccco1	/	50.8	/	-2.7	46.4*
CC(=O)c1sc(Nc2nc3ccc(F)cc3s2)nc1C	/	43.5	67.0*	/	/
C[C@H]1CCc2cnnn2COCCNC1=O	0.3	/	/	/	/
SMILES	XiGFP reactiv	MITF act	Wnt act	Vif inh	esBAF inh
COc1ccc(NC(=O)c2ccccc2SC)cc1	0.0	13.0	1.1	30.6	/
CN1C(=O)c2cc(NC(=O)c3cnccn3)ccc2OC[C@H]2O[C@H](CC(=O)NCC3CC3)CC[C@H]21	0.0	/	/	/	/
CCCC(=O)Nc1ccc2c(c1)C(=O)N(C)C[C@@H](OC)[C@@H](C)CN(Cc1ccccc1)[C@H](C)CO2	0.1	/	/	/	-0.1
O=C(Cc1ccccc1F)Nc1nc(-c2ccc(F)c(F)c2)cs1	/	83.2*	9.1	-10.4	65.1*
Cc1ccc2c(c1)sc1nc(=O)n(-c3ccc(Cl)cc3)c(=O)n12	/	/	/	12.2	22.7
COc1ccc(-c2sc3ccc(N4CCOCC4)cc3c2-c2ccc(O)cc2)cc1	0.1	-9.4	-0.9	/	6.7
Cc1nnc(SCc2nc3ccccc3s2)n1-c1ccccc1	/	10.1	?	-6.0	72.0*
C=CCn1c(C)cc(C(=O)CSc2nc3ccccc3c(=O)[nH]2)c1C	/	16.4	44.1*	/	12.2
Cc1ccc(-c2nc3ccccn3c2NCc2ccc3c(c2)OCO3)cc1	/	32.1	?	-4.5	43.7*
Cc1sc(NC(=O)c2ccc(Cl)s2)c(C(N)=O)c1C	/	31.1	42.2*	-0.4	30.1
COc1cc(NC(=O)c2ccc3snnc3c2)cc(OC)c1	0.2	59.2	23.1	-4.0	46.9*
Cn1cccc1C(=O)C(=O)Nc1cc(Cl)cc(Cl)c1	/	46.1	7.2	-18.7	49.0*
CCC(=O)N1CC(=O)N2[C@H](CO)[C@@H](c3ccc(C#CC(C)C)cc3)[C@H]2C1	0.1	/	/	/	/
CC(=O)NC(NC(=S)Nc1ccc(S(N)(=O)=O)cc1)C(Cl)(Cl)Cl (stereo not drawn)	0.0	6.4	-7.0	4.2	3.7
CNc1nc(C)c(C(=O)OCc2ccccc2)s1	/	/	14.4	16.2	75.2*
CCCCN(C)C(=O)c1cc2cc3cc(OC)ccc3nc2o1	0.0	68.3	44.4*	-3.3	/
O=C(Nc1nnc(C(F)(F)F)s1)c1cccnc1	/	36.5	/	-6.1	9.5
Oc1ccc(-c2csc(NCc3ccco3)n2)cc1	/	/	-2.1	-8.2	48.8*
C[C@H]1CCCCO[C@@H](CN(C)S(=O)(=O)c2ccccc2)[C@@H](C)CN([C@@H](C)CO)C(=O)c2cc(NC(=O)Cc3ccccc3)ccc2O1	0.1	/	/	/	3.5
COc1ccc(S(=O)(=O)Nc2cccc3c2O[C@@H](CN(C)S(=O)(=O)c2ccc(OC)cc2)[C@H](C)CN([C@H](C)CO)C3=O)cc1	0.2	/	/	/	/
N/C(Cc1ccc(Cl)cc1Cl)=N\OC(=O)Cc1cccs1	0.0	4.2	11.9	/	25.7
Cc1ccc(CCNC(=O)c2sc3nc4n(c(=O)c3c2C)CCC4)cc1	0.0	-2.6	1.5	-7.8	10.0
COc1ccc(S(=O)(=O)Nc2ccc3c(c2)C(=O)N([C@H](C)CO)C[C@@H](C)[C@H](CN(C)S(=O)(=O)c2ccccc2)OCCCC[C@@H](C)O3)cc1	0.4	/	/	/	/
NC(=O)c1c(NC(=O)c2cccs2)sc2c1CCCCCC2	/	118.0*	/	-4.4	104.6*
COCC(=O)N1CC2(C1)CN(C(=O)Nc1ccccc1F)[C@H](CO)c1c2c2ccc(OC)cc2n1C	0.3	/	/	/	/
SMILES	XiGFP reactiv	MITF act	Wnt act	Vif inh	esBAF inh
Cc1cccc(NC(=S)N/N=C/c2c[nH]c3ccccc23)c1	-0.1	-7.7	9.6	23.8	87.9*
Cc1cc(C)c2nc(N3CCN(C(=O)c4cccs4)CC3)sc2c1	-0.1	2.1	1.5	9.1	/
O=C(c1cccs1)N1CCN(c2nc3c(F)cc(F)cc3s2)CC1	0.3	48.2	1.1	-0.9	43.1*
Cc1ccsc1C(=O)N/N=C/C=C/c1ccccc1[N+](=O)[O-]	/	44.1	/	-1.8	44.5*
CCCCCC[n+]1ccccc1/C=C/c1ccc(N(C)C)cc1	16.3*	/	-9.8	/	-40.4
Cc1nc2cc(-c3cccc(F)c3)nn2c(N2CCN(C(=O)c3ccco3)CC2)c1C	/	25.0	/	-24.1	42.8*
COc1ccc2c3c([nH]c2c1)[C@H](CO)N(S(C)(=O)=O)CC31CN(C(=O)Cc2cccnc2)C1	0.1	/	/	/	/
O=C(Nc1cccc2ccccc12)OCc1ccccc1	0.1	48.3	4.0	17.3	61.3*
COc1ccc2c3c([nH]c2c1)[C@H](CO)N(CC1CC1)CC31CN(S(=O)(=O)c2cccc(F)c2)C1	0.3	/	/	/	/
